Laboratory results reported in paper PMC7808142 (ACS Omega, 2020).

Assays:
[1] = Stability in rat plasma under different storage conditions; assay type: in vitro ADME; settings: n = 5
[2] = Pharmacokinetics in rats after intravenous and oral administration; assay type: in vivo, Sprague-Dawley rats; settings: rat; for AUC(0-inf) / AUC(0-t) / C0 / MRT last / Vd / clearance / half-life / Cmax / bioavailability / Tmax: male, Sprague-Dawley, plasma; for half-life: t1/2, rat; for half-life / Tmax / AUCextr / t1/2: n = 3
How it was run: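 Male SD rats (220–250 g), fasted 12 h, with jugular vein cannulae placed 2 days earlier under pentobarbital. Groups of 3 received 5 mg/kg iv (2 mg/mL with 30% HP-β-CD) or 100 mg/kg po (10 mg/mL suspension in 0.5% CMC-Na). Plasma (50 μL) was mixed with terfenadine internal standard and analysed by MRM LC-MS/MS (calibration 1.00–1000 ng/mL). Parameters are mean ± SD.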

[3] = autosampler for 24 h (4 °C), spiked 2.00 ng/mL
[4] = autosampler for 24 h (4 °C), spiked 50.0 ng/mL
[5] = autosampler for 24 h (4 °C), spiked 800 ng/mL
[6] = long-term (30 days at -80 °C), spiked 2.00 ng/mL
[7] = long-term (30 days at -80 °C), spiked 50.0 ng/mL
[8] = long-term (30 days at -80 °C), spiked 800 ng/mL
[9] = three freeze/thaw cycles, spiked 2.00 ng/mL
[10] = three freeze/thaw cycles, spiked 50.0 ng/mL
[11] = three freeze/thaw cycles, spiked 800 ng/mL

Structure (SMILES)	stability, measured concentration [1, 3] [ng/mL]	stability, accuracy (%, RE) [1, 4] [%]	stability, measured concentration [1, 4] [ng/mL]	stability, accuracy (%, RE) [1, 5] [%]	stability, measured concentration [1, 5] [ng/mL]	stability, accuracy (%, RE) [1, 6] [%]	stability, measured concentration [1, 6] [ng/mL]	stability, accuracy (%, RE) [1, 7] [%]	stability, measured concentration [1, 7] [ng/mL]	stability, accuracy (%, RE) [1, 8] [%]	stability, measured concentration [1, 8] [ng/mL]	stability, measured concentration [1, 9] [ng/mL]	stability, accuracy (%, RE) [1, 10] [%]	stability, measured concentration [1, 10] [ng/mL]	stability, accuracy (%, RE) [1, 11] [%]	stability, measured concentration [1, 11] [ng/mL]	AUC(0-inf) ([2]; iv, 5 mg/kg) [ng·h/mL]	AUC(0-t) ([2]; iv, 5 mg/kg) [ng·h/mL]	C0 ([2]; iv, 5 mg/kg) [ng/mL]	MRT last ([2]; iv, 5 mg/kg) [h]	also measured
C[C@@H]1CC[C@H]2[C@@H](C)C(=O)O[C@@H]3O[C@@]4(C)CC[C@@H]1[C@]32OO4 [artemisinin, Artemisinin]	1.91 ± 0.02	91.0	45.5 ± 0.66	97.1	777 ± 6.68	97.3	1.95 ± 0.02	91.3	45.7 ± 1.46	95.2	762 ± 9.29	1.90 ± 0.02	95.2	47.6 ± 0.52	96.3	770 ± 9.11	130 ± 39.1	129 ± 38.9	700 ± 166	0.408 ± 0.066	stability, accuracy (%, RE) [1, 3]: 95.7%; stability, accuracy (%, RE) [1, 9]: 95.2%; Vd ([2]; iv, 5 mg/kg): 45.1 ± 12.3 L/kg; clearance ([2]; iv, 5 mg/kg): 674 ± 174 mL/min/kg; half-life ([2]; iv, 5 mg/kg, i.v. 5 mg/kg): 0.77 ± 0.06 h; AUC(0-inf) ([2]; po, 100 mg/kg): 318 ± 21.6 ng·h/mL; AUC(0-t) ([2]; po, 100 mg/kg): 309 ± 22.3 ng·h/mL; Cmax ([2]; po, 100 mg/kg): 65.1 ± 10.4 ng/mL; MRT last ([2]; po, 100 mg/kg): 3.46 ± 0.249 h; bioavailability ([2]; po, 100 mg/kg): 12.2 ± 0.832%; Tmax ([2]; po, 100 mg/kg, p.o. 100 mg/kg): 1.33 ± 0.58 h; half-life ([2]; po, 100 mg/kg, p.o. 100 mg/kg): 2.22 ± 0.25 h; time after which the compound could not be detected in blood ([2]; i.v. 5 mg/kg): 4 h; AUCextr ([2]; i.v. 5 mg/kg): 0.967 ± 0.110%; t1/2 ([2]; i.v. 5 mg/kg, 5 mg/kg): 0.773 ± 0.0598 h; time until which the compound was detectable in plasma (above LLOQ) ([2]; p.o. 100 mg/kg): 12 h; AUCextr ([2]; p.o. 100 mg/kg): 2.89 ± 0.999%
C[C@@H]1CC[C@H]2[C@@H](C)C(=O)O[C@@H]3O[C@@]4(C)CC[C@@H]1[C@]32O4 [deoxyartemisinin, Deoxyartemisinin]	2.18 ± 0.10	99.0	53.9 ± 1.66	99.0	782 ± 26.3	101.5	2.03 ± 0.07	108.4	54.2 ± 1.91	96.0	768 ± 50.2	1.98 ± 0.08	109.1	52.3 ± 0.99	109.1	774 ± 16.0	222 ± 47.1	219 ± 46.1	1070 ± 173	0.671 ± 0.183	Vd ([2]; iv, 5 mg/kg): 48.3 ± 8 L/kg; clearance ([2]; iv, 5 mg/kg): 385 ± 74.5 mL/min/kg; half-life ([2]; iv, 5 mg/kg, i.v. 5 mg/kg): 1.12 ± 0.16 h; AUC(0-inf) ([2]; po, 100 mg/kg): 71 ± 14.1 ng·h/mL; AUC(0-t) ([2]; po, 100 mg/kg): 67.3 ± 14.2 ng·h/mL; Cmax ([2]; po, 100 mg/kg): 62.4 ± 31.3 ng/mL; MRT last ([2]; po, 100 mg/kg): 1.21 ± 0.388 h; bioavailability ([2]; po, 100 mg/kg): 1.6 ± 0.317%; Tmax ([2]; po, 100 mg/kg, p.o. 100 mg/kg): ~0.39 h; half-life ([2]; po, 100 mg/kg, p.o. 100 mg/kg): 1.12 ± 0.156 h; time after which the compound could not be detected in blood ([2]; i.v. 5 mg/kg): 8 h; AUCextr ([2]; i.v. 5 mg/kg): 1.33 ± 0.214%; t1/2 ([2]; i.v. 5 mg/kg, 5 mg/kg): 1.45 ± 0.059 h; time until which the compound was detectable in plasma (above LLOQ) ([2]; p.o. 100 mg/kg): 6 h; AUCextr ([2]; p.o. 100 mg/kg): 5.33 ± 1.92%
